Laboratory results published in article PMC9398548 (European journal of pharmaceutical sciences : official …, 2020).
Values joined by “and” are separate entries in the source; they are usually repeats but may differ in a detail not shown here. Identical values can stand only once. “Also recorded” adds a separate entry of the source. Like-named read-outs stand apart in the source and are kept apart here.

Experiments:
HDAC8 = target: T1, HDAC8 (Homo sapiens, UniProt Q9BY41); experiment: HDAC enzyme activity assay, HDAC8; assay type: biochemical; settings: for HDAC-8 relative enzyme activity: primary screening at 50 μM
T1 sequence (Q9BY41 1-377): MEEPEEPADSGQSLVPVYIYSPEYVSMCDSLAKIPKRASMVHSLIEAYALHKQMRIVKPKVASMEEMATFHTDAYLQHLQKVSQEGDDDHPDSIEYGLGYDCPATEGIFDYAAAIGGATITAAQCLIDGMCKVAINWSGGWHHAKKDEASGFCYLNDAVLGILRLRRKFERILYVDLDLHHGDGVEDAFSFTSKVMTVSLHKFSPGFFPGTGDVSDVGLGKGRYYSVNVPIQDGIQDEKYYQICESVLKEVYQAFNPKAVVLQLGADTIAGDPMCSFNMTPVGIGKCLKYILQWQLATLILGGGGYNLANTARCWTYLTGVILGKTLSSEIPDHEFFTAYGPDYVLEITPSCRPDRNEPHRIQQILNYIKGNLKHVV
Procedure, shortened: (§1)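 Enzymes were recombinant: HDAC8, and the codon-optimised human HDAC4 catalytic domain (pET14b). Serial inhibitor dilutions in 25 mM Tris-HCl, 75 mM KCl, 0.001% Pluronic F-127, pH 8.0 were pre-incubated with enzyme for 1 h at 30 °C. Reaction ran 60 min at 30 °C with 20 μM Boc-Lys(trifluoroacetyl)-AMC and was stopped with 1.7 μM SATFMK. Trypsin (0.4 mg/ml) released AMC; fluorescence read at Ex 350/Em 450 nm. Triplicate; IC50 from dose-response curves.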

K562 cells = experiment: MTT cytotoxicity assay in K562 cells; assay type: cell-based; settings: read-out: K562- IC50
Procedure, shortened: (§2)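 Cells were grown in suspension in RPMI 1640 with 10% FBS and penicillin/streptomycin/amphotericin B at 37 °C under 5% CO2. They were seeded at ~5×10^3 cells/well, kept overnight, then exposed to test compounds diluted in DMSO for 48 h. Cells were pelleted (300 g, 4 °C, 5 min) and washed twice in phosphate buffer. MTT (5 mg/ml stock) was added for 4 h at 37 °C, formazan dissolved in DMSO, and A570 read. Triplicate; IC50 given as mean±SD.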

CEM cells = experiment: MTT cytotoxicity assay in CEM cells; assay type: cell-based; settings: read-out: CEM- IC50, 48 h, Mean±SD, n=3
Procedure, shortened: as §2

HDAC4 = HDAC4 (Homo sapiens, UniProt P56524); experiment: HDAC enzyme activity assay, HDAC4; assay type: biochemical
Sequence of HDAC4 (P56524 655-1084 limits assumed): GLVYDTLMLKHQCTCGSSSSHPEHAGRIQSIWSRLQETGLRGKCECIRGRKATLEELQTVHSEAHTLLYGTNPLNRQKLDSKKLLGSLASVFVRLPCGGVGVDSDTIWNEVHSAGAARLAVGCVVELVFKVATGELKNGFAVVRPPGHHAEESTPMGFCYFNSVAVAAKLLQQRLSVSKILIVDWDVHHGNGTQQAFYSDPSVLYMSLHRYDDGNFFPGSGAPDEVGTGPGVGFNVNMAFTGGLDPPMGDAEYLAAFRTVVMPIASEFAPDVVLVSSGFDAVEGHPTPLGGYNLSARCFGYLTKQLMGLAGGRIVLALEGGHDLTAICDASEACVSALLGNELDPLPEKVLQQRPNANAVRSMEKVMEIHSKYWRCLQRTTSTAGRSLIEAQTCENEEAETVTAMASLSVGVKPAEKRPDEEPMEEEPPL
Procedure, shortened: as §1

GLUT5 = assay type: cell-based, human; settings: up to 100 μM
Procedure, shortened: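 Uses hexose-transporter-null VW4000 yeast expressing human GLUT5, cultured at 30 °C and 180 rpm. Cells were grown one day in YEP/2% maltose with G418, then 1–2 days in YEP/2% fructose starting from OD600 ~0.5. Washed cells in PBS pH 7.4 (OD600 ~10) took up 10 mM C14-fructose for 10 min. Uptake was stopped with ice-cold KPi/LiCl quench buffer pH 5.5, then filtered and scintillation-counted. Controls were 1% DMSO and 100 μM MSNBA. Screening was at 100 μM; three independent measurements.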

GLUT1 = target: T2, GLUT1 (Homo sapiens, UniProt P11166); assay type: cell-based; settings: for IC50: GLUT1 IC50, hxt0 yeast cells expressing GLUT1, 5 mM C14-glucose, 10 minutes; for decrease of relative transport activity of GLUT1: primary screen, 100 μM compound
T2 sequence (P11166 1-492): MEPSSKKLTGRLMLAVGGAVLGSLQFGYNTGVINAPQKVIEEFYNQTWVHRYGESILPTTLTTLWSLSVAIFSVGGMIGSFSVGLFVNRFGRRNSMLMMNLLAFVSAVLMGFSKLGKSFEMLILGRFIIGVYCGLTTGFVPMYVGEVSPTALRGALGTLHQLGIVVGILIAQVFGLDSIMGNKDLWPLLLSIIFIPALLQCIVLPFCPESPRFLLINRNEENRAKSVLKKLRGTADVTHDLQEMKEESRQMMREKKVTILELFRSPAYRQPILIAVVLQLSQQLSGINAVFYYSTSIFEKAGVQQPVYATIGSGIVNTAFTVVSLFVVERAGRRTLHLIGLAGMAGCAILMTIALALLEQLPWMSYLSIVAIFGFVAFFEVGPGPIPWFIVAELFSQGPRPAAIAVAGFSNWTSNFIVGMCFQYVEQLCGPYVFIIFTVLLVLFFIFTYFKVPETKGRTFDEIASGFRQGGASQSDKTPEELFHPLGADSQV
Procedure, shortened: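 VW4000fgy1 hxt0 yeast carrying human GLUT1 were grown at 30 °C: first in SC-uracil/2% maltose for 2–3 days, then 1–2 days in SC-uracil/2% glucose from OD600 ~0.5. Cells were resuspended in PBS pH 7.4 at OD600 ~10 and given 5 mM C14-glucose for 10 min. Uptake was quenched with ice-cold buffer pH 5.5, filtered, and counted. Controls: 1% DMSO and 200 μM phloretin.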

GLUT4 = target: T3, GLUT4 (Homo sapiens, UniProt P14672); assay type: cell-based
T3 sequence (P14672 1-509): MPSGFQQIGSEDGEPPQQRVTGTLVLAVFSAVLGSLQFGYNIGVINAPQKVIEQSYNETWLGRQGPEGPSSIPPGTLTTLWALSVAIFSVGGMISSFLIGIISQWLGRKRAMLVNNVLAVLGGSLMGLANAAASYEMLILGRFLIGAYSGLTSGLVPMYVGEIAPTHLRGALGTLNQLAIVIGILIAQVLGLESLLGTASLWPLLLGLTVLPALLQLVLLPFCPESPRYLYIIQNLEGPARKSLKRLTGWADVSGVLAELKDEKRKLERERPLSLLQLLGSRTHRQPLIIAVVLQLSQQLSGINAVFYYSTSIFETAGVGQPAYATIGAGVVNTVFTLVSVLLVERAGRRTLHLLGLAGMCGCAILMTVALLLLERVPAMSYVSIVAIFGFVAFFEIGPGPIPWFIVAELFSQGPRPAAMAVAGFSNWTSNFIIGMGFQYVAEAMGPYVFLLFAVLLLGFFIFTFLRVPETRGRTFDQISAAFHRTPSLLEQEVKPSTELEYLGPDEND
Procedure, shortened: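 VW4000fgy1erg4 hxt0 yeast expressing human GLUT4 were cultured at 30 °C, first in SC-uracil/1% maltose and then in SC-uracil/0.2% glucose from OD600 ~0.5. Cells in PBS pH 7.4 (OD600 ~10) were fed 5 mM C14-glucose for 10 min. The reaction was quenched in ice-cold buffer pH 5.5, then filtered and scintillation-counted. Vehicle control was 1% DMSO; 200 μM phloretin served as positive control.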

O=C(CN1C(=O)SC(=Cc2ccc(Cl)cc2)C1=O)Nc1ccc(F)cc1F [Compound G6, 2-[5-(4-Chlorobenzylidene)-2,4-dioxothiazolidin-3-yl]-N-(2,4-diflurophenyl)acetamide]
HDAC-8 relative enzyme activity (HDAC8): < 50%
IC50 (HDAC8; read-out: HDAC8 IC50, Means ±SD, n=3): 49 ± 5 µM
IC50 (K562 cells; MTT, 48 h, Mean±SD, n=3): 48.2 ± 1.23 µM
IC50 (CEM cells): 39.3 ± 2.68 µM
IC50 (HDAC4; read-out: HDAC4 IC50, Means ±SD, n=3): > 50 µM

Cc1ccc(C=C2SC(=O)N(CC(=O)Nc3ccc(F)cc3F)C2=O)cc1C [Compound G4, N-[2,4-Difluorophenyl)-2-[5-(3,4-dimethylbenzylidene)-2,4-dioxothiazolidin-3-yl]acetamide]
IC50 (K562 cells; Homo sapiens, K562, 48 h): > 50 µM

O=C(CN1C(=O)SC(=Cc2ccccc2)C1=O)Nc1ccc(F)cc1F [Compound G14, 2-[5-Benzylidene-2,4-dioxothiazolidin-3-yl]-N-(2,4-difluorophenyl)acetamide]
IC50 (K562 cells; Homo sapiens, K562, 48 h): > 50 µM

CC(=O)O[C@H]1C(=O)[C@@]2(C)[C@H]([C@H](OC(=O)c3ccccc3)[C@]3(O)C[C@H](OC(=O)[C@H](O)[C@@H](NC(=O)c4ccccc4)c4ccccc4)C(C)=C1C3(C)C)[C@]1(OC(C)=O)CO[C@@H]1C[C@@H]2O [Paclitaxel, reference compound]
IC50 (K562 cells; Homo sapiens, K562, 48 h): 0.29 ± 0.15 µM

O=C(CN1C(=O)SC(=Cc2ccc(F)cc2F)C1=O)Nc1cccc(C(F)(F)F)c1 [Compound G15, 2-(5-(2,4-difluorobenzylidene)-2,4-dioxothiazolidin-3-yl)-N-(3-(trifluoromethyl)phenyl) acetamide]
IC50 (K562 cells; MTT, 48 h, Mean±SD, n=3): > 50 µM
IC50 (CEM cells): 17.3 ± 1.16 µM

O=C(CN1C(=O)SC(=Cc2ccc(F)cc2)C1=O)Nc1ccc(Cl)cc1C(F)(F)F [Compound G9, N-(4-Chloro-2-trifluoromethylphenyl)-2-[5-(4-fluorobenzylidene)-2,4-dioxothiazolidin-3-yl]acetamide]
IC50 (HDAC8): 45 ± 5 µM
HDAC-8 relative enzyme activity (HDAC8): < 50%
IC50 (K562 cells; Homo sapiens, K562, 48 h): 43.6 ± 2.23 µM
IC50 (HDAC4): > 50 µM

Cc1ccc(C=C2SC(=O)N(CC(=O)Nc3ccc(F)cc3F)C2=O)cc1 [Compound G12, N-(2,4-Difluoropheyl)-2-[5-(4-methylbenzylidene)-2,4-dioxothiazolidin-3-yl]acetamide]
IC50 (K562 cells; MTT, 48 h, Mean±SD, n=3): > 50 µM
IC50 (CEM cells): 9.93 ± 2.03 µM

O=C(CN1C(=O)SC(=Cc2ccc(Br)cc2)C1=O)Nc1ccc(F)cc1F [Compound G2, 2-[5-(4-Bromobenzylidene)-2,4-dioxo-thiazolidin-3-yl]-N-(2,4-diflurophenyl)acetamide]
IC50 (K562 cells; MTT, 48 h, Mean±SD, n=3): > 50 µM
IC50 (CEM cells): 47.7 ± 2.12 µM

O=C(CN1C(=O)SC(=Cc2ccc(F)cc2F)C1=O)Nc1ccc(Cl)cc1C(F)(F)F [Compound G7, N-(4-Chloro-2-trifluoromethylphenyl)-2-[5-(2,4-difluorobenzylidene)-2,4-dioxothiazolidin-3-yl] acetamide]
IC50 (K562 cells; MTT, 48 h, Mean±SD, n=3): 36.8 ± 1.77 µM
IC50 (CEM cells): 40.4 ± 2.94 µM

O=C(CN1C(=O)SC(=Cc2ccc(F)cc2)C1=O)Nc1ccc(F)cc1F [Compound G10, N-(2,4-Difluoropheyl)-2-[5-(4-fluoro-benzylidene)-2,4-dioxothiazolidin-3-yl]acetamide]
IC50 (K562 cells; MTT, 48 h, Mean±SD, n=3): 45.4 ± 1.13 µM
IC50 (CEM cells): 27.4 ± 3.06 µM

O=C(CN1C(=O)SC(=Cc2ccc(F)cc2F)C1=O)Nc1ccc(F)cc1F [Compound G8, 2-[5-(2,4-Difluorobenzylidene)-2,4-dioxothiazolidin-3-yl]-N-(2,4-diflurophenyl)acetamide]
IC50 (K562 cells; MTT, 48 h, Mean±SD, n=3): 34.5 ± 3.01 µM
IC50 (CEM cells): 4.77 ± 1.51 µM

CCc1ccc(CCOc2ccc(CC3SC(=O)NC3=O)cc2)nc1 (stereo not drawn) [Pioglitazone, reference compound]
IC50 (K562 cells; Homo sapiens, K562, 48 h): 32 ± 3.66 µM

O=C(CN1C(=O)SC(=Cc2ccc(F)cc2)C1=O)Nc1cccc(C(F)(F)F)c1 [Compound G16, 2-(5-(4-fluorobenzylidene)-2,4-dioxothiazolidin-3-yl)-N-(3-(trifluoromethyl)phenyl)acetamide]
GLUT5 inhibition, result in words (GLUT5): did not affect GLUT5; also recorded: neither G16 nor G17 altered the transport activity of GLUT5
IC50 (K562 cells; Homo sapiens, K562, 48 h): 23.5 ± 1.94 µM
IC50 (GLUT1): 26.6 µM and 26.8 µM
decrease of relative transport activity of GLUT1 (GLUT1): > 50%
IC50 (GLUT4): 21.6 ± 4.5 µM
decrease of relative transport activity of GLUT4 (GLUT4; primary screen, 100 μM compound): > 50%

O=C(CN1C(=O)SC(=Cc2ccccc2)C1=O)Nc1nc2c(Cl)cccc2s1 [Compound G17, 2-(5-benzylidene-2,4-dioxothiazolidin-3-yl)-N-(4-chlorobenzo[d]thiazol-2-yl)acetamide]
GLUT5 inhibition, result in words (GLUT5): neither G16 nor G17 altered the transport activity of GLUT5
IC50 (K562 cells; Homo sapiens, K562, 48 h): 79 ± 3.66 µM
IC50 (GLUT1): 12.6 ± 1.2 µM
decrease of relative transport activity of GLUT1 (GLUT1): > 50%
GLUT1 inhibition, result in words (GLUT1; up to 100 μM): selective inhibitor of GLUT1
